Experimental findings from ChEMBL document CHEMBL1147015, “Design and synthesis of selective, high-affinity inhibitors of human cytochrome P450 2J2” (Bioorg Med Chem Lett, 2006) are described below.

One test deals with T1, Cytochrome P450 2J2 (Homo sapiens, UniProt P51589).
T1 sequence (P51589 whole entry): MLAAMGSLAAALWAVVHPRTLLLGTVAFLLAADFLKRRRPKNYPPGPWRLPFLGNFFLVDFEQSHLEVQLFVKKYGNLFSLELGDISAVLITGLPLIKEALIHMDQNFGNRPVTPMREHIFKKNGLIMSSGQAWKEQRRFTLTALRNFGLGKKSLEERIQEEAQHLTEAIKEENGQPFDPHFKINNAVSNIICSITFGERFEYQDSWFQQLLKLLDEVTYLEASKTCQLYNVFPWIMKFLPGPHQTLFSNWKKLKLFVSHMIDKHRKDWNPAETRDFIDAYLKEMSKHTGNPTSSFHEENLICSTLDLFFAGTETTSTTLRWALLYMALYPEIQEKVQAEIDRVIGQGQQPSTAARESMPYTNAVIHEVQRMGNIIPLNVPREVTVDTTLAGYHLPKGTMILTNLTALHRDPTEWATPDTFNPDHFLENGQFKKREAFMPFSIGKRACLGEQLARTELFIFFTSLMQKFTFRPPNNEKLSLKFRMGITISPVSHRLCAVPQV
As to the kind of experiment: Inhibition of human recombinant CYP2J2 expressed in baculovirus-infected Sf9 insect cells. Put shortly: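 Ebastine hydroxylation used as the read-out. Ebastine (0.5 μM) plus inhibitor incubated at 37 °C for 2 or 4 min with Sf9 microsomes (1 nM CYP2J2) in 0.1 M phosphate buffer pH 7.4, 0.1 mM EDTA and NADPH-generating system. Stopped with cold CH3CN/CH3COOH (10:1); protein spun out; supernatant analysed by HPLC on C18. IC50 determined.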

The target of another test is T2, Cytochrome P450 2B6 (Homo sapiens, UniProt P20813).
T2 sequence (P20813 whole entry): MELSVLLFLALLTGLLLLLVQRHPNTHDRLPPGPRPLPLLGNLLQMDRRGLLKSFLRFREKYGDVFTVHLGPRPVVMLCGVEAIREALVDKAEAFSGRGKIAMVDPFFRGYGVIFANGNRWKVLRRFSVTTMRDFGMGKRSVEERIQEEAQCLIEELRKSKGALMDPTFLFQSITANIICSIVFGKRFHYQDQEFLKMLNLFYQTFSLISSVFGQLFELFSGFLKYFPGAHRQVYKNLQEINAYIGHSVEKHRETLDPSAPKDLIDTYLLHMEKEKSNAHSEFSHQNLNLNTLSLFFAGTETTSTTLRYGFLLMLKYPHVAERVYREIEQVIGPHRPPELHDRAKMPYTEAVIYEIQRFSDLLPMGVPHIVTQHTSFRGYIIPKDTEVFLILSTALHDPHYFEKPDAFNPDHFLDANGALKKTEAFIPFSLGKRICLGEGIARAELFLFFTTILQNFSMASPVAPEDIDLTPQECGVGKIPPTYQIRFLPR
As to the kind of experiment: Inhibition of human recombinant CYP2B6. In kind it is ADME.

A further test addresses Cytochrome P450 3A4 (Homo sapiens, UniProt P08684). As to the kind of experiment: Inhibition of human recombinant CYP3A4. In kind it is ADME.
A further test concerns the target T3, Cytochrome P450 2C8 (Homo sapiens, UniProt P10632).
T3 sequence (P10632 whole entry): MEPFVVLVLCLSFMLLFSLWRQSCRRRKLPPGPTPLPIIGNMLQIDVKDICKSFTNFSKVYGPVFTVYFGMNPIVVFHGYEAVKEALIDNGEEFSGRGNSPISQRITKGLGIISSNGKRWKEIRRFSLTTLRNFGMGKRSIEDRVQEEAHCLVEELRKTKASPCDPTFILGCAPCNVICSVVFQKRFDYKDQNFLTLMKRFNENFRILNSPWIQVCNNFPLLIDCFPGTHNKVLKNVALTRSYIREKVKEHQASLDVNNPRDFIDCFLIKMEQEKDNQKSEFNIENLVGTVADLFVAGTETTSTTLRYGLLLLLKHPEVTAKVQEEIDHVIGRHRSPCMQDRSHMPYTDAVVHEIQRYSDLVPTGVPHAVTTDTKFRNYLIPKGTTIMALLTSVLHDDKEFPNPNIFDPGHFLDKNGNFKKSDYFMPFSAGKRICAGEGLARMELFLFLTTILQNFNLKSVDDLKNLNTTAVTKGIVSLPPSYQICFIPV
As to the kind of experiment: Inhibition of human recombinant CYP2C8. In kind it is ADME.

For the next test, the target named is Cytochrome P450 2C9 (Homo sapiens, UniProt P11712). As to the kind of experiment: Inhibition of human recombinant CYP2C9. Type of test: ADME.
Cytochrome P450 2C9, sequence (P11712 whole entry): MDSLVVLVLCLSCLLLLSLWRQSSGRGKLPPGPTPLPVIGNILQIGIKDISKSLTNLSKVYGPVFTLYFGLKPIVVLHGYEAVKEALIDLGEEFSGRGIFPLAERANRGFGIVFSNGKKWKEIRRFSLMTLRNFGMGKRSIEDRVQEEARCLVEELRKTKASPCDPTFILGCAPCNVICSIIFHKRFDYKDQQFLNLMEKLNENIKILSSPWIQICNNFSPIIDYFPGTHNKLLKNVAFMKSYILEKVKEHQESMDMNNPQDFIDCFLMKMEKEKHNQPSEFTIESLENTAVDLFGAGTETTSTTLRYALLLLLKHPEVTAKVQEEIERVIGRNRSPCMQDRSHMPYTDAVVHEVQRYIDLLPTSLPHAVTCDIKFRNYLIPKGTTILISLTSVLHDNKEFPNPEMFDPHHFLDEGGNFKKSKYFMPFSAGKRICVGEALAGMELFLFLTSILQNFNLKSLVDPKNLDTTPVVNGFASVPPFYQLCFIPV

Bounds are passed on as bounds.

Cytochrome P450 3A4, sequence (P08684 whole entry): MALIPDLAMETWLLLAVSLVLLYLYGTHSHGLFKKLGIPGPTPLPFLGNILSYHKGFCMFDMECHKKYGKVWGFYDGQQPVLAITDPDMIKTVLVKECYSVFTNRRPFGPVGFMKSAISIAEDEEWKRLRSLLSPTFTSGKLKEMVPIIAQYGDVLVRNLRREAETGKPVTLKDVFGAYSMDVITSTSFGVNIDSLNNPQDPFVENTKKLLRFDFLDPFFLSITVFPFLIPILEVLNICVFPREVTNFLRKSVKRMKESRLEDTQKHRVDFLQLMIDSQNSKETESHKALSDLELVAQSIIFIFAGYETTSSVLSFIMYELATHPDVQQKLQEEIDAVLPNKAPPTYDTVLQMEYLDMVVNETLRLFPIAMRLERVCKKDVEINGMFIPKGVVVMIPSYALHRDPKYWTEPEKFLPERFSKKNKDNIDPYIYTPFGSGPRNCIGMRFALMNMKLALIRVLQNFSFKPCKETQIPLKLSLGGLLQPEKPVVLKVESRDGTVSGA

Broadly, the IC50 is the concentration that gives 50% inhibition. Consider `CCc1ccc(C(=O)CCCN2CCC(C(O)(c3ccccc3)c3ccccc3)CC2)cc1`, for which the IC50 on Cytochrome P450 2J2 came to 600 nM. Turning to `O=C(CCCN1CCC(C(O)(c2ccccc2)c2ccccc2)CC1)c1ccc(Br)cc1`, the IC50 at Cytochrome P450 2J2 came to 4200 nM. On the same count and under the same terms, for `Cc1ccc(C(=O)CCCN2CCC(C(O)(c3ccccc3)c3ccccc3)CC2)cc1` the value was 700 nM; for `CCCCc1ccc(C(=O)CCCN2CCC(C(O)(c3ccccc3)c3ccccc3)CC2)cc1`, 700 nM.

As to `O=C(CCCN1CCC(C(O)(c2ccccc2)c2ccccc2)CC1)c1ccc(CCCO)cc1`, the concentration for half-maximal inhibition (IC50) on Cytochrome P450 2J2 worked out at 1900 nM. Same read-out and setting: under `O=C(CCCN1CCC(C(O)(c2ccccc2)c2ccccc2)CC1)c1ccc2c(c1)OCO2` stands 6700 nM. For the compound `COc1ccc(C(=O)CCCN2CCC(C(O)(c3ccccc3)c3ccccc3)CC2)cc1`, the concentration for half-maximal inhibition (IC50) on Cytochrome P450 2J2 is 7600 nM. Consider `C=CCc1ccc(C(=O)CCCN2CCC(C(O)(c3ccccc3)c3ccccc3)CC2)cc1`, for which the IC50 at Cytochrome P450 2B6 was 21000 nM; at Cytochrome P450 2J2, 400 nM; at Cytochrome P450 3A4, 5500 nM; at Cytochrome P450 2C8, > 100000 nM; at Cytochrome P450 2C9, 21000 nM. Consider `O=C(CCCN1CCC(C(O)(c2ccccc2)c2ccccc2)CC1)c1ccc(CCO)cc1`, for which the IC50 on Cytochrome P450 2J2 was 1300 nM. Same read-out and setting: under `O=C(CCCN1CCC(C(O)(c2ccccc2)c2ccccc2)CC1)c1ccc(CC(F)F)cc1` stands 2200 nM; under `CC(C)(C)c1ccc(C(=O)CCCN2CCC(C(O)(c3ccccc3)c3ccccc3)CC2)cc1` [TERFENADONE], 700 nM; under `CC(=O)OCCCc1ccc(C(=O)CCCN2CCC(C(O)(c3ccccc3)c3ccccc3)CC2)cc1`, 2500 nM. What is called Ki is a dissociation constant, usually derived from enzyme kinetics or from competition with a known ligand. For `CCCc1ccc(C(=O)CCCN2CCC(C(O)(c3ccccc3)c3ccccc3)CC2)cc1`, the half-maximal inhibitory concentration (IC50) on Cytochrome P450 2B6 was 28000 nM; at Cytochrome P450 2J2, 400 nM; on Cytochrome P450 3A4, 7900 nM; at Cytochrome P450 2C8, > 100000 nM; at Cytochrome P450 2C9 it was 26000 nM. In addition, the Ki on Cytochrome P450 2J2 was found to be 160 nM.
